Screens as filed in PubChem.
A1 inh: inhibitors of the anti-apoptotic protein A1, read as caspase activation. MEF A1-2A-BIM cells, Caspase-Glo 3/7 luminescence, 3 h; percent of clofoctol response, vehicle zero. caspase activation, % (no concentration beside the values). 0.066% of 330,000 active. AID 2462;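 active means over half of replicate activation scores above 10%, or exactly half above 10 with the replicate mean above 10; inconclusive means replicate mean below 10 yet half the replicates above 10; inactive means over half of replicates below 10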
CHOP inhibitor: blocks CHOP induction under ER stress. CHO-K1 CHOP-promoter luciferase, tunicamycin-induced, 15-18 h. inhibition, % at 10 µM. 3.8% of 220,000 active;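 active means compounds that reduced the stress-induced luciferase reporter signal by more than about 70% of percent inhibition, limit read from the data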
UPR CHOP act: apoptotic UPR (CHOP) activation. CHO-CHOP luciferase reporter, luminescence; percent of tunicamycin response over DMSO baseline. activation, % at 10 µM. 0.34% of 330,000 active. AID 449763;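 active means at 10 µM dose, activation of 40% or more, normalized to positive control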
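measured by = luciferase luminescence | assay system = CHO-CHOP cells, stable luciferase reporter of PERK-eIF2a-CHOP signalling | amount = 500 reporter cells seeded per well | timing = 6 h compound exposure at 37 °C after overnight seeding | controls = positive tunicamycin 10 µg/mL, negative DMSO alone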
XBP1 UPR activ: activators of adaptive arm of unfolded protein response (XBP1); CHO-XBP1 luciferase reporter, IRE1-XBP1 UPR activation, luminescence; percent of tunicamycin response, DMSO as zero; activation, % at 20 µM; 0.33% of 330,000 active; AID 463104;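 active means versus positive control, 20 µM dose yields 30% or more activation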
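Assay system: IRE1-XBP1 luciferase reporter CHO line. Input: 1000 cells/well. Buffer or medium: F12 with 10% serum. Doses: 20 µM, 1% DMSO. Times: overnight seeding at 37 °C, 6 h compound treatment at 37 °C. Technique: Steady-Glo luciferase glow luminescence, 10 min after reagent addition.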
CHOP confirm: confirmation of CHOP induction inhibitors | CHO-CHOP promoter luciferase reporter, tunicamycin-induced, luminescence | shares compounds with CHOP inhibitor | inhibition, % at 10 µM | 45% of 2,100 active;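 active means mean of three repeat readings of reporter signal inhibition above a set limit, cut at about 70% in these data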
Hits are given with their value; . = inactive; ? = inconclusive; / = no result shown. This is one part of a sample in which hits are shown more often than they occur.

SMILES	A1 inh	CHOP inhibitor	UPR CHOP act	XBP1 UPR activ	CHOP confirm
COc1ccc(-c2nn(-c3ccccc3)cc2/C=N/NC(=O)c2ccc(Br)o2)cc1	.	107	.	.	127
O=c1[nH]c(/C(Cl)=C/c2cc(Cl)ccc2O)nc2cc(Cl)ccc12	.	100	.	.	.
Cc1cc(=O)oc2cc(OCC(=O)NCCCN3CCOCC3)ccc12	.	100	.	.	.
COC(=O)c1cc(N=Cc2c(O)c3ccccc3oc2=O)cc(C(=O)OC)c1	.	/	.	.	/
FC(F)(F)c1cccc(Sc2nc(-c3ccccc3)nnc2C(F)(F)F)c1	.	108	.	.	109
CC(C)(C)n1nc2c(c1NC(=O)COc1ccc(F)cc1)CS(=O)(=O)C2	.	/	.	.	/
NC(=O)NCCCC(=O)NCC(c1ccccc1Cl)c1c[nH]c2ccccc12 (stereo not given)	.	/	.	.	/
COc1ccc(/C=C/c2n[nH]c(=O)c(C#N)c2C)cc1	.	/	.	.	/
Clc1ccc2c(N/N=C/c3ccc(Br)cc3)ccnc2c1	.	103	/	/	96
CCNC(=S)Nc1cc(-c2ccc(Cl)cc2)[nH]n1	.	.	.	.	/
CS(=O)(=O)c1nc(-c2cccs2)cc(C(F)(F)F)n1	8.2	110.9	.	.	120.1
COc1ccc(/C=N/n2cnc3c([nH]c4ccccc43)c2=O)cc1COc1ccccn1	.	.	.	.	/
Brc1ccc(CSc2nnc(Cc3c[nH]c4ccccc34)o2)cc1	.	103	.	.	.
O=C1NN=C(c2ccc(Cl)cc2)CC1c1cccc(Cl)c1 (stereo not given)	.	101.7	.	.	.
CC(C)NC(=O)NC(=O)CSc1nnc(COc2ccccc2F)n1C(C)C1CC2CCC1C2 (stereo not given)	/	105.8	.	.	.
COn1c(SC(C)C)nc2ccccc2c1=O	.	.	.	.	/
COc1ccccc1-n1cc([C@@H]2C[C@H]3CN(c4ccccc4)C(=O)[C@]34CCCN24)cn1	.	102	.	.	104
Cc1ccc(-c2cc(-c3cccc(F)c3)n[nH]2)c(O)c1	.	.	.	.	/
COc1ccccc1C1c2ccc3ccccc3c2Oc2ncn(CCN(C)C)c(=N)c21 (stereo not given)	.	/	.	.	/
COc1ccc(CN2C(=NC(=O)C3CCCO3)SC3CS(=O)(=O)CC32)cc1OC (stereo not given)	.	/	.	.	/
S=C1SCN(Cc2cccnc2)CN1Cc1ccccc1	.	.	.	.	/
c1ccc(Nc2nc3ccccc3o2)cc1	.	.	.	.	/
CCOc1ccc2nc(N(CCCN(C)C)C(=O)c3ccc4c(c3)CCCC4)sc2c1	?	/	.	.	/
CC(C)(C)c1ccc(OCC(O)CN(CCO)CC(O)Cn2ccc3ccccc32)cc1 (stereo not given)	.	103	.	.	.
COc1ccc(CNC(=O)C2CCN(S(=O)(=O)c3c(C)noc3/C=C/N(C)C)CC2)cc1	.	/	.	.	/
SMILES	A1 inh	CHOP inhibitor	UPR CHOP act	XBP1 UPR activ	CHOP confirm
Cn1c(CSCc2ccc(Cl)cc2Cl)n[nH]c1=S	.	.	.	.	/
COc1cccc(CN(C)C(=O)c2cc(S(=O)(=O)NC3CCCCC3)ccc2C)c1OC	.	/	.	.	/
Cn1c(CCNC(=O)c2ccc(Cl)c(Cl)c2)nnc1SCc1ccc(Cl)c(Cl)c1	.	100	.	.	.
CCCCC(=O)Nc1nc2ccc3nc(C)sc3c2s1	.	.	.	.	/
Cc1ccc(NC(=O)NC(=O)CN2C(=O)NC3(CCCCCCC3)C2=O)c(C)c1	.	105	.	.	91
CCCCOC(=O)c1cc(C)nc2ccc(Br)cc12	.	.	.	.	/
CC(C)(C)c1cc(-c2csc(Nc3ccccc3)[n+]2Cc2ccc(C(=O)O)cc2)cc(C(C)(C)C)c1O	.	106	.	.	121
O=C(Nc1cccc(Cl)c1)NC1(C(=O)NCc2cccs2)CCCCC1	.	104.0	.	.	.
CS(=O)(=O)c1nc(-c2ccc(F)cc2)cc(C(F)(F)F)n1	/	106.1	/	/	110.1
C=CCn1c(CCNC(=O)c2ccc(Cl)c(Cl)c2)nnc1SCCOc1ccc(OC)cc1	.	97	.	.	81
CCN(CC)S(=O)(=O)c1ccc(N2CCOCC2)c(NC(=O)c2cc([N+](=O)[O-])ccc2Cl)c1	.	.	.	.	/
CCN1C(=O)N/C(=C/c2ccc(C)o2)C1=O	.	.	.	.	/
Cc1ccccc1/C=N/Nc1ccnc2cc(Cl)ccc12	.	107	/	/	88
CC1CCC(C(C)C)C(OCC(O)CN2CCN(Cc3ccccc3)CC2)C1 (stereo not given)	.	99	.	.	104
Cc1ccc(-c2cc(-c3ccccc3C)[nH]n2)c(O)c1	.	102.4	.	.	.
O=[N+]([O-])c1ccccc1CNc1ccc(F)c(Cl)c1	.	.	.	.	/
C/C=C/Cn1c(SCCCc2ccccc2)nc2c1c(=O)[nH]c(=O)n2C	.	103	.	.	103
COc1ccc(CC2(CO)CCN(CC3=Cc4cc(Cl)ccc4OC3)CC2)cc1	.	102	.	.	105
O=C(Cn1nc(C(=O)O)c2ccccc2c1=O)Nc1cc(S(=O)(=O)N2CCCCC2)ccc1Cl	.	/	.	.	/
Nc1nn2cc(-c3ccccc3)nc2c2ccccc12	.	.	.	.	/
COC(=O)c1ccc(-n2c(C)cc(C(=O)COC(=O)C3=COCCO3)c2C)cc1	?	/	.	.	/
CC(C)=CCc1c(O)ccc(C(=O)Cc2ccccc2)c1O	.	106	.	.	.
NC(=O)C1CCN(S(=O)(=O)c2cc3c4c(c2)CCN4C(=O)CC3)CC1	.	/	.	.	/
CS(=O)c1nc(-c2ccc(Br)cc2)cc(-c2ccccc2)c1C#N (stereo not given)	.	/	162	.	.
Cn1cc(C(=O)NS(=O)(=O)Nc2ccc(Br)cn2)c2ccccc21	.	/	.	.	/
SMILES	A1 inh	CHOP inhibitor	UPR CHOP act	XBP1 UPR activ	CHOP confirm
COc1ccc(CNC(=O)C/C(C)=N/NC(=O)COc2ccc(C)cc2Br)cc1	.	.	.	.	/
CCOc1ccc(-n2c(SCC(=O)Nc3ccc(Br)cc3)nc3n[nH]c(C)c3c2=N)cc1	8.4	103.4	.	.	107.6
Cc1ccc(NC(=O)CCC(=O)c2cc(C)sc2C)nc1	.	/	.	.	/
CCCCn1c(/N=C/c2ccc3c(c2)OCO3)nc2ccccc21	.	98	.	.	.
COCCn1c(SCC(=O)Nc2ccc(C)cc2C)nc2c(oc3ccccc32)c1=O	.	101	.	.	.
O=[N+]([O-])c1ccc(C2=Nc3cc(Cl)ccc3OC2)cc1	.	.	.	.	/
